# Data: ChEMBL document CHEMBL3875168, “Synthesis and apoptosis inducing studies of triazole linked 3-benzylidene isatin derivatives” (Eur J Med Chem, 2016)
# How the values were obtained:
# [1] = Cytotoxicity against human PC3 cells assessed as cell growth inhibition after 48 hrs by MTT assay; type: functional, cell-based; settings: PC-3, 48 h
# Procedure, shortened: (§1)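 Cell lines (NCCS) grown in DMEM or RPMI with 10% FBS and antibiotic-antimycotic at 37 °C, 5% CO2, 90% humidity. Cells seeded at 3-5×10^3 per well, treated 48 h with serial dilutions in medium beside vehicle control. Medium replaced with MTT (0.5 mg/mL) for 4 h, absorbance read at 570 nm. IC50 taken from concentration-response curves; sunitinib served as reference.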
# [2] = Cytotoxicity against human BT549 cells assessed as cell growth inhibition after 48 hrs by MTT assay; type: functional, cell-based; settings: BT-549, 48 h; procedure, shortened: as §1
# [3] = Cytotoxicity against human MDA-MB-231 cells assessed as cell growth inhibition after 48 hrs by MTT assay; type: functional, cell-based; settings: MDA-MB-231, 48 h; procedure, shortened: as §1
# [4] = Cytotoxicity against human HeLa cells assessed as cell growth inhibition after 48 hrs by MTT assay; type: functional, cell-based; procedure, shortened: as §1
# [5] = Cytotoxicity against human A549 cells assessed as cell growth inhibition after 48 hrs by MTT assay; type: functional, cell-based; settings: A549, 48 h; procedure, shortened: as §1
# [6] = Cytotoxicity against human DU145 cells assessed as cell growth inhibition after 48 hrs by MTT assay; type: functional, cell-based; settings: DU-145, 48 h; procedure, shortened: as §1
# [7] = Cytotoxicity against human RWPE1 cells assessed as cell growth inhibition after 48 hrs by MTT assay; type: toxicity, cell-based, RWPE-1
Compound,IC50 [1] [µM],IC50 [2] [µM],IC50 [3] [µM],IC50 [4] [µM],IC50 [5] [µM],IC50 [6] [µM],IC50 at 48 h [7] [µM]
COc1cc(Cn2cc(COc3cccc(/C=C4\C(=O)Nc5ccccc54)c3)nn2)cc(OC)c1,31.7,> 50,> 50,33.8,43.3,,
CC(=O)c1ccc2c(c1)/C(=C\c1cccc(OCc3cn(Cc4ccccc4)nn3)c1)C(=O)N2,> 50,> 50,> 50,> 50,> 50,> 50,
O=C1Nc2ccc([N+](=O)[O-])cc2/C1=C\c1cccc(OCc2cn(Cc3ccccc3)nn2)c1,> 50,> 50,> 50,> 50,> 50,,
COc1ccc(Cc2ccc3c(c2)/C(=C/c2cccc(OCc4cn(Cc5ccccc5)nn4)c2)C(=O)N3)cc1,> 50,36,20.4,7.7,30.5,6.7,
O=C1Nc2ccccc2/C1=C\c1cccc(OCc2cn(Cc3ccccc3)nn2)c1,29.5,> 50,,32.3,> 50,31.7,
O=C1Nc2ccc(C(=O)c3ccccc3)cc2/C1=C\c1cccc(OCc2cn(Cc3ccccc3)nn2)c1,> 50,> 50,> 50,> 50,> 50,> 50,
COc1cc(Cn2cc(COc3cccc(/C=C4/C(=O)Nc5ccccc54)c3)nn2)cc(OC)c1,37.1,,11.7,22,26.7,25.6,
Cc1ccc(C(C#Cc2ccccc2)c2ccc3c(c2)/C(=C/c2cccc(OCc4cn(Cc5ccccc5)nn4)c2)C(=O)N3)cc1 (centres undefined),> 50,> 50,> 50,> 50,> 50,> 50,
O=C1Nc2ccc(Cl)cc2/C1=C/c1cccc(OCc2cn(Cc3ccccc3)nn2)c1,> 50,,,,> 50,24.2,
O=Cc1cccc(OCc2cn(Cc3ccccc3)nn2)c1,> 50,> 50,> 50,> 50,> 50,> 50,
CC(=O)c1ccc2c(c1)/C(=C/c1cccc(OCc3cn(Cc4ccccc4)nn3)c1)C(=O)N2,> 50,> 50,> 50,> 50,36.3,> 50,
O=C1Nc2cc(Cl)ccc2/C1=C\c1cccc(OCc2cn(Cc3ccccc3)nn2)c1,> 50,> 50,> 50,> 50,> 50,20.1,
COc1ccc(Cc2ccc3c(c2)/C(=C\c2cccc(OCc4cn(Cc5ccccc5)nn4)c2)C(=O)N3)cc1,32.2,> 50,> 50,,> 50,> 50,
O=C1Nc2ccccc2/C1=C/c1cccc(OCc2cn(Cc3ccccc3)nn2)c1,34.5,> 50,,,31.5,,
O=C1Nc2ccc(F)cc2/C1=C\c1cccc(OCc2cn(Cc3ccccc3)nn2)c1,> 50,> 50,> 50,> 50,> 50,,
CCN(CC)CCNC(=O)c1c(C)[nH]c(/C=C2\C(=O)Nc3ccc(F)cc32)c1C [SUNITINIB],12.6,,7.4,10.4,,16.3,25.2
O=C1Nc2ccc(Br)cc2/C1=C/c1cccc(OCc2cn(Cc3ccccc3)nn2)c1,> 50,> 50,> 50,> 50,> 50,35.1,
O=C1Nc2cc(Br)ccc2/C1=C\c1cccc(OCc2cn(Cc3ccccc3)nn2)c1,> 50,> 50,,,9.6,5.7,
Cc1ccc(C(C#Cc2ccccc2)c2ccc3c(c2)/C(=C\c2cccc(OCc4cn(Cc5ccccc5)nn4)c2)C(=O)N3)cc1 (centres undefined),> 50,> 50,,32.8,36.6,28.9,
O=C1Nc2ccc(C(c3ccccc3)c3ccccc3)cc2/C1=C\c1cccc(OCc2cn(Cc3ccccc3)nn2)c1,> 50,> 50,> 50,> 50,> 50,> 50,
